Assays:
Rattus norvegicus [1] = experiment: Antidiabetic activity in sucrose loaded albino Sprague-Dawley rat model assessed as decrease in blood glucose level at 100 mg/kg, po; assay type: functional
Outline: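 Male Sprague–Dawley rats were fasted overnight and used in groups of five. Baseline blood was taken, then test sample was gavaged at 100 mg/kg. A sucrose load of […] followed 30 min later.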

Rattus norvegicus [2] = experiment: Antidiabetic activity in glucose loaded albino Sprague-Dawley rat model assessed as decrease in blood glucose level at 100 mg/kg, po; assay type: functional
Outline: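 Rats in groups of five were bled at baseline, then gavaged with test sample at 100 mg/kg. A glucose load of 2 g/kg was given 30 min later. Blood was collected at 30, 60, 90 and 120 min.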

[3] = molecular target: T1, Peroxisome proliferator-activated receptor alpha (Homo sapiens) (UniProt Q07869); experiment: Inhibition of PPARalpha at 50 uM
T1 sequence (whole entry): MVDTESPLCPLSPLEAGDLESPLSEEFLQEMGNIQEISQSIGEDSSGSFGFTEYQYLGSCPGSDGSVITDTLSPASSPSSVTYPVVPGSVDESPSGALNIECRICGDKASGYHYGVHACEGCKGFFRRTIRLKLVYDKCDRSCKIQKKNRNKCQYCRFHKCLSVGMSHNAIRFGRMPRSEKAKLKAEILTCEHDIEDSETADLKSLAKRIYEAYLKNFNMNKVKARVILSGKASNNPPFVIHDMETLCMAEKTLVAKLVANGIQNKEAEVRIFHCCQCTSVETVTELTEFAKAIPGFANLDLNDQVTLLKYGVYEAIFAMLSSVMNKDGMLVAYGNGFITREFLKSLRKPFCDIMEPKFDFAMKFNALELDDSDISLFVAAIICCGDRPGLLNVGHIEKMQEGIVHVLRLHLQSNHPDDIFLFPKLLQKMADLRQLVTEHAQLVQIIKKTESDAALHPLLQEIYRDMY

[4] = molecular target: T2, Peroxisome proliferator-activated receptor delta (Homo sapiens) (UniProt Q03181); experiment: Inhibition of PPARdelta at 3 uM
T2 sequence (whole entry): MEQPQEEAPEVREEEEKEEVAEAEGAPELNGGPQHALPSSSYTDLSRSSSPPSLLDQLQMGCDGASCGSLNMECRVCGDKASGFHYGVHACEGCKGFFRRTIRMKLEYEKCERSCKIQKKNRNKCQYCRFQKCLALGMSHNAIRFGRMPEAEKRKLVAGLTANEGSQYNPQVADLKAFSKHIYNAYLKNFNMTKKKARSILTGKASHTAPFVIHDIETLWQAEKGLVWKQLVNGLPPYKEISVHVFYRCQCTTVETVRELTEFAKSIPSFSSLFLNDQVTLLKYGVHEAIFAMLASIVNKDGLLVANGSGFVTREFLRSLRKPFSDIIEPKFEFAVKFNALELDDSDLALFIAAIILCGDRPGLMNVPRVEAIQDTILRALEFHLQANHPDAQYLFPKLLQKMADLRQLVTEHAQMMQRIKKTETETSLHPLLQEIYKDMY

Rattus norvegicus [5] = experiment: Inhibition of cholesterol level in triton treated Charles Foster rat at 100 mg/kg, po; assay type: functional
Outline: (§1)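 Male Charles Foster rats (200–225 g) were used, six per group. They received Triton WR-1339 200 mg/kg i.p. together with oral compound at 100 mg/kg in 2% aqueous gum acacia, over 18 h; vehicle controls were included. Rats were then fasted overnight and bled retro-orbitally. Serum total cholesterol, phospholipids and triglyceride were assayed.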

Rattus norvegicus [6] = experiment: Inhibition of phospholipids level in triton treated Charles Foster rat at 100 mg/kg, po; assay type: functional; outline: as §1
Rattus norvegicus [7] = experiment: Inhibition of triglyceride level in triton treated Charles Foster rat at 100 mg/kg, po; assay type: functional; outline: as §1
Rattus norvegicus [8] = experiment: Antidiabetic activity in streptozotocin-induced diabetic albino Sprague-Dawley rat model assessed as decrease in blood glucose level at 100 mg/kg, po; assay type: functional
Outline: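 Overnight-fasted rats received streptozotocin 60 mg/kg i.p. in 100 mM citrate buffer, pH 4.5. After 48 h, animals with glucometer glucose of 200–400 mg/dl were grouped (n=6). Sample in 1% gum acacia was given orally at 100 mg/kg; controls received vehicle.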

Rattus norvegicus [9] = experiment: Antidiabetic activity in sucrose challenged streptozotocin-induced diabetic albino Sprague-Dawley rat model assessed as decrease in blood glucose level at 100 mg/kg, po; assay type: functional
Outline: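 Diabetes was induced in overnight-fasted rats with streptozotocin 60 mg/kg i.p. in 100 mM citrate buffer, pH 4.5. Rats with glucose of 150–250 mg/dl at 48 h were selected. A sucrose load of 2.5 g/kg was given 30 min after oral dosing. Glucose was measured at 30–300 min and 24 h. Food was withheld, water allowed.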

Mus musculus [10] = experiment: Antidiabetic activity in db/db mouse at 100 mg/kg after 5 hrs on day 3; assay type: functional
Mus musculus [11] = experiment: Antidiabetic activity in db/db mouse at 100 mg/kg after 24 hrs on day 3; assay type: functional
[12] = molecular target: T3, Peroxisome proliferator-activated receptor gamma (Homo sapiens, UniProt P37231); experiment: Binding affinity at PPARgamma
T3 sequence (P37231 whole entry): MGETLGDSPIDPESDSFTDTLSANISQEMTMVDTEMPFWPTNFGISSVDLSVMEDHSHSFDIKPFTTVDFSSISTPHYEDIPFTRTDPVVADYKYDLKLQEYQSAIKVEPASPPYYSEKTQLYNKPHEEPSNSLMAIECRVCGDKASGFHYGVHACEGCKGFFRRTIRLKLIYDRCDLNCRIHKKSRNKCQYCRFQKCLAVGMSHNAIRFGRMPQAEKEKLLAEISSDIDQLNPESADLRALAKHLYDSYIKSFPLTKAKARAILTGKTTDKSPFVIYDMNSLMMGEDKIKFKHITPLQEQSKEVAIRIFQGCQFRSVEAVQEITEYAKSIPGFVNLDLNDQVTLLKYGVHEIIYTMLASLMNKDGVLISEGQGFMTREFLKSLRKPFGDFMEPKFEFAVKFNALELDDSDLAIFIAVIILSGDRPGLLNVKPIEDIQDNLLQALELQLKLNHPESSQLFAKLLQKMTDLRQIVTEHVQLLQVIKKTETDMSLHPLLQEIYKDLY

Syrian golden hamster [13] = experiment: Inhibition of triglyceride level in Syrian golden hamster at 300 umol/kg after 10 days; assay type: functional; conditions: Mesocricetus auratus, 240 h
Syrian golden hamster [14] = experiment: Inhibition of cholesterol level in Syrian golden hamster at 300 umol/kg after 10 days; assay type: functional; conditions: Mesocricetus auratus, 240 h
Syrian golden hamster [15] = experiment: Inhibition of HDL level in Syrian golden hamster at 300 umol/kg after 10 days; assay type: functional; conditions: Mesocricetus auratus, 240 h
Syrian golden hamster [16] = experiment: Inhibition of glucose level in Syrian golden hamster at 300 umol/kg after 10 days; assay type: functional; conditions: Mesocricetus auratus, 240 h
Syrian golden hamster [17] = experiment: Inhibition of glycerol level in Syrian golden hamster at 300 umol/kg after 10 days; assay type: functional; conditions: Mesocricetus auratus, 240 h
Syrian golden hamster [18] = experiment: Inhibition of free fatty acids level in Syrian golden hamster at 300 umol/kg after 10 days; assay type: functional; conditions: Mesocricetus auratus, 240 h

| SMILES | inhibition [3] [%] | inhibition [4] [%] | EC50 [12] [µM] | inhibition in vivo at 100 mg/kg (Rattus norvegicus [1]) [%] | inhibition in vivo at 100 mg/kg (Rattus norvegicus [2]) [%] | inhibition in vivo at 100 mg/kg (Rattus norvegicus [5]) [%] | inhibition in vivo at 100 mg/kg (Rattus norvegicus [6]) [%] | inhibition in vivo at 100 mg/kg (Rattus norvegicus [7]) [%] | inhibition in vivo at 100 mg/kg (Rattus norvegicus [8]) [%] | inhibition in vivo at 100 mg/kg (Rattus norvegicus [9]) [%] | inhibition in vivo at 100 mg/kg (Mus musculus [10]) [%] | inhibition in vivo at 100 mg/kg (Mus musculus [11]) [%] | inhibition in vivo at 300 µmol/kg (Syrian golden hamster [13]) [%] | inhibition in vivo at 300 µmol/kg (Syrian golden hamster [14]) [%] | inhibition in vivo at 300 µmol/kg (Syrian golden hamster [15]) [%] | inhibition in vivo at 300 µmol/kg (Syrian golden hamster [16]) [%] | inhibition in vivo at 300 µmol/kg (Syrian golden hamster [17]) [%] | inhibition in vivo at 300 µmol/kg (Syrian golden hamster [18]) [%] |
| --- | --- | --- | --- | --- | --- | --- | --- | --- | --- | --- | --- | --- | --- | --- | --- | --- | --- | --- |
| C/C=C1\C(=O)C[C@H]2[C@@H]3CCC4=CC(=O)CC[C@]4(C)[C@H]3CC[C@]12C [GUGGULSTERONE] |  |  |  |  |  | 34 | 33 | 30 |  |  |  |  |  |  |  |  |  |  |
| CCO[C@@H](Cc1ccc(OCCc2ccc(OS(C)(=O)=O)cc2)cc1)C(=O)O | 55.5 |  |  |  |  |  |  |  |  |  |  |  |  |  |  |  |  |  |
| Cc1ccc(NCCCCOc2ccc3ccccc3c2)cc1 |  |  |  | 6.9 | 3.21 |  |  |  |  |  |  |  |  |  |  |  |  |  |
| COc1cccc(CNCCCOc2ccc3ccccc3c2)c1 |  |  |  | 8.3 | 1.23 | 14 | 22 | 22 |  |  |  |  |  |  |  |  |  |  |
| c1ccc(CNCCOc2ccc3ccccc3c2)cc1 | 36.2 | 31.3 | 0.4 | 64 | 37.6 | 31 | 34 | 37 | 13 | 69.5 | 7 | 11.6 | 37 | 14 | 13 | 9.5 | 10 |  |
| Cc1ccc(NCCOc2ccc3ccccc3c2)cc1 |  |  |  | 6.99 | 2.45 | 27 | 30 | 18 |  |  |  |  |  |  |  |  |  |  |
| CCOC(=O)CN(CCCOc1ccc2ccccc2c1)c1ccc(OC)cc1 | 33.5 | 29.6 | 4.8 | 45.4 | 25.9 | 21.2 | 26 | 15 | 6.9 | 5.6 | 12 | 15.4 | 68 | 22 | 16 | 34 | 7.3 | 48 |
| Cc1ccc(S(=O)(=O)NC(=O)NN2CC3CCCC3C2)cc1 (stereo not given) [GLICLAZIDE] |  |  |  | 44.8 |  |  |  |  | 27.7 |  |  |  |  |  |  |  |  |  |
| COc1ccc(Cl)cc1C(=O)NCCc1ccc(S(=O)(=O)NC(=O)NC2CCCCC2)cc1 [GLYBURIDE] |  |  |  | 33.9 |  |  |  |  | 32.8 |  |  |  |  |  |  |  |  |  |

Continued, in another order:

| inhibition [3] [%] | inhibition [4] [%] | EC50 [12] [µM] | SMILES | inhibition in vivo at 100 mg/kg (Rattus norvegicus [1]) [%] | inhibition in vivo at 100 mg/kg (Rattus norvegicus [2]) [%] | inhibition in vivo at 100 mg/kg (Rattus norvegicus [5]) [%] | inhibition in vivo at 100 mg/kg (Rattus norvegicus [6]) [%] | inhibition in vivo at 100 mg/kg (Rattus norvegicus [7]) [%] | inhibition in vivo at 100 mg/kg (Rattus norvegicus [8]) [%] | inhibition in vivo at 100 mg/kg (Rattus norvegicus [9]) [%] | inhibition in vivo at 100 mg/kg (Mus musculus [10]) [%] | inhibition in vivo at 100 mg/kg (Mus musculus [11]) [%] | inhibition in vivo at 300 µmol/kg (Syrian golden hamster [13]) [%] | inhibition in vivo at 300 µmol/kg (Syrian golden hamster [14]) [%] | inhibition in vivo at 300 µmol/kg (Syrian golden hamster [15]) [%] | inhibition in vivo at 300 µmol/kg (Syrian golden hamster [16]) [%] | inhibition in vivo at 300 µmol/kg (Syrian golden hamster [17]) [%] | inhibition in vivo at 300 µmol/kg (Syrian golden hamster [18]) [%] |
| --- | --- | --- | --- | --- | --- | --- | --- | --- | --- | --- | --- | --- | --- | --- | --- | --- | --- | --- |
| 28.4 | 29.1 |  | c1ccc(CNCCCOc2ccc3ccccc3c2)cc1 | 40.5 | 13.8 |  |  |  |  |  |  |  |  |  |  |  |  |  |
| 18.3 | 16.3 |  | COc1ccc(NCCCCOc2ccc3ccccc3c2)cc1 | 5.09 | 3.89 | 24 | 36 | 22 |  |  |  |  |  |  |  |  |  |  |
| 22.5 | 19.3 |  | COc1ccc(N(C)CCCOc2ccc3ccccc3c2)cc1 | 14.5 | 8.2 | 11 | 19 | 15 |  |  |  |  |  |  |  |  |  |  |
| 11.4 | 7.9 |  | CCCCCCCCNCCCOc1ccc2ccccc2c1 | 32 | 17 |  |  |  |  |  |  |  |  |  |  |  |  |  |
| 8.5 | 8.4 |  | CCCCN(CCCOc1ccc2ccccc2c1)c1ccc(OC)cc1 | 4.4 | 13.5 | 15 | 25 | 17 |  |  |  |  |  |  |  |  |  |  |
| 44.5 | 42.6 | 33.8 | COc1ccc(NCCCOc2ccc3ccccc3c2)cc1 | 31 | 33.6 | 32.4 | 38 | 28 | 28.5 | 73.8 | 22.4 | 28.9 | 48 | 14 | 15 | 31 | 14 |  |
| 21.3 | 22.4 |  | c1ccc(CNCCCCOc2ccc3ccccc3c2)cc1 | 16 | 8.89 | 10.1 | 18 | 5 |  |  |  |  |  |  |  |  |  |  |
| 10.9 | 9.6 |  | CCCN(CCCOc1ccc2ccccc2c1)c1ccc(OC)cc1 | 37.2 | 11.6 | 14 | 27 | 12 |  |  |  |  |  |  |  |  |  |  |
| 25.4 | 20.2 |  | COc1ccc(N(CCCOc2ccc3ccccc3c2)CC(=O)O)cc1 | 21.5 | 15.5 | 23.8 | 16.9 | 13 |  |  |  |  | 44 | 21 | 11 | 22 | 23 |  |
| 20.3 | 17.3 |  | CCN(CCCOc1ccc2ccccc2c1)c1ccc(OC)cc1 | 13.5 | 6.88 |  |  |  |  |  |  |  |  |  |  |  |  |  |
| 22.2 | 24.6 |  | COc1ccc(NCCOc2ccc3ccccc3c2)cc1 | 19.4 | 10.6 |  |  |  |  |  |  |  |  |  |  |  |  |  |
